# Screening results as filed in PubChem BioAssay.
# An excerpt weighted towards active compounds, which were near 0.83% of everything screened.
# RGS7-Gao: regulators of human RGS7-Galphao interaction | P09471 | Multiplexed bead flow cytometry, RGS7-Galphao binding; actives lie on both sides | binding response (% of control), % at 10 µM | actives 0.35% (n = 220,000) | AID 1439; in the data active = binding response below about 49% or above about 150%; inconclusive = no clear call, values can overlap the other calls; inactive = in between;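 note: fluorescent Galphao held in activated GDP-AlF4 state binding bead-coupled RGS7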
# Target sequence (P09471 whole entry, looked up): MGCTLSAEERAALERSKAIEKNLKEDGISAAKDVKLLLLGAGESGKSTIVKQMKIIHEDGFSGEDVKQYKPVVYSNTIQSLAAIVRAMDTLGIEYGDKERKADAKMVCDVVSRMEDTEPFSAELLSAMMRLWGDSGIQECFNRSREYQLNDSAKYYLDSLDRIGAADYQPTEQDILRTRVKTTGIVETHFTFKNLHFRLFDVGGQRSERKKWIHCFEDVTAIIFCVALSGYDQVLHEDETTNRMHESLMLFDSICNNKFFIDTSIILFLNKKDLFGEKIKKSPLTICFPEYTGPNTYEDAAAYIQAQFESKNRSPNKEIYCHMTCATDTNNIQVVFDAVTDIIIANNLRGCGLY
# RGS4-Gao reg: human RGS4-Galphao interaction regulation. actives 0.33% (n = 220,000). binding response (% of control), % at 10 µM. AID 1415. Multiplexed bead flow cytometry, RGS4-Galphao binding; actives lie on both sides; in the data active = binding response below about 49% or above about 150%; inactive = in between;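 note: fluorescent Galphao activated with aluminum fluoride binding bead-coupled RGS4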
# RGS16-Gao HTS: regulators of human RGS16-Galphao interaction | binding response (% of control), % at 10 µM | actives 0.38% (n = 220,000) | bead-based flow cytometry RGS16-Galphao binding, fluorescence; actives lie on both sides | AID 1441 | O15492+P09471; call rule not given here;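 note: Galphao activated by GDP with aluminum fluoride before binding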
# Target sequence (O15492 whole entry, looked up): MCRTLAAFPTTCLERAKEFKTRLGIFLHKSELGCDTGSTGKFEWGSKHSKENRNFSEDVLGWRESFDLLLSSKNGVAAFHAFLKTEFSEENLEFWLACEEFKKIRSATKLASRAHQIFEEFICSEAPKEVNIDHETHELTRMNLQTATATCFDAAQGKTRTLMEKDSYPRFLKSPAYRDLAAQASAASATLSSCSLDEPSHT
# Target sequence (P09471 whole entry, looked up): as the sequence (P09471 whole entry, looked up) above
# ABCG2 block: blocks JC-1 efflux by human ABCG2 transporter; Q9UNQ0; IgMXP3 cells, flow cytometry; inhibition, % at 6.6 µM; actives 0.1% (n = 190,000); AID 1325;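 active = inhibition above 80%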;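 note: 0% = DMSO and 100% = nicardipine control wells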
#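 Test system: ABCG2 IgMXP3 and barcoded ABCB1 CCRF-Adr cell mix; Schedule: cells with compound and JC-1, 10 min at 25 °C, rotating, no wash; Technique: flow cytometry of retained JC-1 fluorescence; Measure: % inhibition of efflux relative to nicardipine and DMSO; Controls: nicardipine high and DMSO low controls.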
# ABCB1 block: inhibitors of human ABCB1 transporter, ABCG2 counter-screen; CCRF-Adr cells, JC-1 efflux, flow cytometry; actives 0.067% (n = 190,000); inhibition, % at 6.6 µM; in the data active = inhibition above about 40%;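 note: 0% = vehicle and 100% = reference inhibitor; higher value means more JC-1 retained so stronger ABCB1 efflux block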
# RGS8-Gao reg: regulators of human RGS8-Galphao interaction. actives 0.34% (n = 220,000). multiplexed bead flow cytometry, RGS8-Galphao binding; actives lie on both sides. response (percent of control binding), % at 10 µM; in the data active = response below about 60% or above about 140%; inactive = in between;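 note: Galphao activated as the GDP aluminium fluoride complex binding bead-coupled RGS8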
# ABCB1 single pt: inhibits human ABCB1 efflux, confirmed at single point | shares compounds with ABCG2 block | CCRF-Adr cells, JC-1 efflux, flow cytometry | inhibition, % at 6.6 µM | actives 7% (n = 270) | AID 1451;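 active = inhibition of pump activity above 50%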;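 note: 0% = DMSO and 100% = nicardipine full pump inhibition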
# ABCG2 confirm: inhibits human ABCG2 efflux, confirmed at single point; shares compounds with ABCG2 block; IgMXP3 cells, JC-1 efflux, flow cytometry; AID 1453; actives 6% (n = 270); inhibition, % at 6.6 µM;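 active = inhibition above 50%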;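 note: 0% = DMSO wells and 100% = nicardipine pump inhibitor wells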
# IgMXP3 fluor: IgMXP3 autofluorescence flag for ABCG2 confirmation | fluorescence at 6.6 µM | IgMXP3 cells, compound autofluorescence 488/530 nm, flow; active compounds read high | AID 1480 | shares compounds with ABCG2 block | actives 30% (n = 270);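 active = fluorescence in ABCG2-expressing cells above the plate's control-well mean plus 3 SD, cut at about 15 in these data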;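 note: median cell fluorescence with compound minus that of DMSO-treated control cells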
# CCRF autofluor: counter-screen for ABCB1 inhibitors: compound fluorescence in CCRF-Adr cells | compound autofluorescence 488/530 nm, flow cytometry; active compounds read high | fluorescence at 6.6 µM | AID 1483 | actives 30% (n = 270) | shares compounds with ABCG2 block;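 active = fluorescence beyond the plate control mean plus 3 SD, with a fluorescence-to-maximum score over 2, cut at about 25 in these data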
# Numbers without * were called inactive; ? = inconclusive; · = no result shown; + = active, no number.
SMILES,RGS7-Gao,RGS4-Gao reg,RGS16-Gao HTS,ABCG2 block,ABCB1 block,RGS8-Gao reg,ABCB1 single pt,ABCG2 confirm,IgMXP3 fluor,CCRF autofluor
NCCSc1c(-c2ccccc2)[nH]c2ccccc12,-8.4*,5.5*,-3.3*,0.7,1.5,12.5*,·,·,·,·
COc1cc(CN2CCC(C(=O)N3CCCC(C)C3)CC2)cc(Br)c1O (stereo not given),91.9,91.2,92.7,3.4,0.5,93.6,·,·,·,·
c1ccc(OCc2nc(-c3ccncc3)no2)cc1,100.9,103.2,102.4,111.3*,3.5,98.3,1.2,4.0,-1.49,-2.24
CCCCCc1nnc(NC(=O)CS(=O)(=O)Cc2ccccc2)s1,99.9,100.2,102.6,4.4,-0.2,101.4,·,·,·,·
CCCSCCCNC(=O)Cn1cc2c(n1)CCCCC2,43.2*,49.3*,47.2,-3.2,-2.7,56.1*,·,·,·,·
COc1cc(/C=C2/CCc3ccccc3C2=O)cc(OC)c1OC,100.8,96.7,99.2,87.4*,6.7,101.4,2.0,44.3,-1.64,-1.69
Cc1ccc(NC(=O)CN2C(=O)N/C(=C/c3cccn3-c3ccc(C(=O)O)cc3)C2=O)cc1,-12.7*,25.8*,7.4,-7.0,-1.0,28.2*,·,·,·,·
Cc1c(NC(=O)c2cc3c(s2)CCCC3)c(=O)n(-c2ccccc2)n1C,?,99.1,100.1,0.0,0.2,101.0,·,·,·,·
Cc1ccc(N2CN(Cc3cccnc3)CNC2=S)cc1,102.4,105.3,101.9,2.1,0.7,101.6,·,·,·,·
CC[n+]1c(/C=C/c2c[nH]c3ccccc23)ccc2cc(C)ccc21,123.5,128.6,129.1,84.0*,22.5,100.0,2.3,-59.1,194*,61.9*
CCOC(=O)c1cc2[nH]c3ccccc3c2[n+](-c2ccc([N+](=O)[O-])cc2)c1N,101.7,99.9,87.0,-0.3,-0.3,100.7,·,·,·,·
CCSc1nc2cc(OC)c(OC)cc2c(=O)n1CCc1ccccc1,102.9,100.7,108.3,76.7,2.8,103.5,5.5,34.9,5.76,0.56
CCCC(=O)Nc1ccccc1-c1nnc(SCC)[nH]c1=O,?,102.7,99.0,·,·,100.5,·,·,·,·
O=C(Nc1ccc(F)cc1)NC1CCN(Cc2nnnn2Cc2ccco2)CC1,99.2,101.9,104.8,83.2*,1.1,102.0,1.1,21.1,-1.74,-2.89
COc1cccc(C(=O)/C(C#N)=N/Nc2cccc(-c3ccnc(C)n3)c2)c1,?,96.8,97.0,·,·,97.9,·,·,·,·
CCOc1ccc(OCC)c(NC(=O)CN2CCN(c3cccc(C)c3)CC2)c1,99.9,101.8,103.7,73.7,3.0,100.6,10.3,29.8,1.71,4.46
CS(=O)(=O)N1CCN(c2ncnc3c2cnn3-c2ccccc2)CC1,99.0,100.2,96.8,3.4,0.4,99.0,·,·,·,·
CC(=O)NS(=O)(=O)c1ccc(NC(=O)CN2C(=O)C3C4C=CC(C4)C3C2=O)cc1 (stereo not given),98.4,97.3,89.4,3.4,-0.1,95.4,·,·,·,·
O=C(NCCc1ccncc1)Nc1cccc(Cl)c1,83.6,87.3,89.3,2.4,0.2,93.5,·,·,·,·
Cc1cc(C)c2c(=O)n(CC(=O)N3CCC(N4CCCCC4)CC3)sc2n1,117.0,92.4,64.1,1.5,0.8,82.4,·,·,·,·
C[C@H](CCC(=O)O)[C@H]1CC[C@H]2[C@@H]3C(=O)C[C@@H]4CC(=O)CC[C@]4(C)[C@H]3CC(=O)[C@]12C,98.0,93.3,99.9,-0.9,-0.4,100.8,·,·,·,·
CC12COC3(C(=O)Nc4ccc(Cl)cc4)CC1CCC32C (stereo not given),99.2,97.8,103.7,8.4,1.7,97.9,·,·,·,·
O=c1oc2ccccc2cc1-c1nc2c(s1)CCc1ccccc1-2,103.0,96.3,104.9,-3.9,-0.5,100.5,·,·,·,·
CCOc1c(Br)ccc2c1sc1nc[nH]c(=O)c12,95.8,93.9,95.2,6.2,0.4,98.5,·,·,·,·
N#CCn1c(C2CCCCC2)nc2ccccc2c1=O,99.8,99.2,99.5,-0.5,-0.2,98.6,·,·,·,·
SMILES,RGS7-Gao,RGS4-Gao reg,RGS16-Gao HTS,ABCG2 block,ABCB1 block,RGS8-Gao reg,ABCB1 single pt,ABCG2 confirm,IgMXP3 fluor,CCRF autofluor
Cc1cc(C)c(C(=O)COC(=O)CCNS(=O)(=O)c2c(Cl)cccc2Cl)cc1C,103.8,108.4,147.2,96.9*,3.0,116.7,9.7,46.6,-1.84,-4.89
COc1cc(SC)ccc1C(=O)Nc1ccccc1,96.1,97.4,94.5,83.8*,-1.5,99.5,3.1,36.3,18.4*,30.1*
COc1ccc(OCC(=O)Nc2ccccc2C(=O)N2CCOCC2)cc1,113.3,103.4,104.0,0.0,59.6*,102.5,0.8,4.1,0.36,-1.19
CCCCN(CC)c1nc(N)c2c(N)nc(OCC)cc2c1C#N,97.4,95.9,96.1,77.5,4.1,98.7,8.9,32.6,-0.14,-2.59
CCCN1C(=O)/C(=C/c2c(NCCCOC(C)C)nc3c(C)cccn3c2=O)SC1=S,110.8,112.4,120.6,89.1*,61.5*,105.8,-3.4,-12.3,141*,178*
CCCOC(=O)c1cccc(NC(=O)COc2ccc([N+](=O)[O-])cc2)c1,93.2,96.8,104.3,8.9,63.3*,100.1,·,·,·,·
CCOC(=O)N1CCN(/C=C(\C#N)c2nc3ccccc3s2)CC1,107.5,104.3,108.1,87.0*,64.0*,103.5,1.4,17.0,-0.99,15.1
O=c1oc2cc(O)ccc2cc1-c1nc2c(s1)CCc1ccccc1-2,97.2,98.7,104.7,+,138.4*,98.2,·,·,·,·
CCOC(=O)C1=C(C)C(c2ccc(OC)cc2OC)NC(=O)N1 (stereo not given),95.2,96.1,94.2,89.7*,1.2,94.5,·,·,·,·
COCCNS(=O)(=O)c1ccc(C2CNC(=O)C2)cc1 (stereo not given),102.3,102.2,105.6,0.9,0.2,102.1,·,·,·,·
CC(=O)c1ccc(NC(=O)c2ccc(C)c(Br)c2)cc1,92.4,98.4,59.6,5.0,0.5,92.9,·,·,·,·
Cn1c(=O)c(NCCO)c2c3c(cccc31)C(=O)c1ccccc1-2,99.9,102.0,106.6,84.1*,7.1,100.6,0.4,19.7,12.6,8.31
